We go through 15 compounds from article PMC3712647 (European journal of medicinal chemistry, 2013).

SMILES strings stand for the structures. Where two headings read alike, the source gives them in different places.

Series [1] has as its system full NCI 60 cell panel. In words: NCI 60 five-concentration screen, panel mean. The class given is cell-based. The settings on record: Homo sapiens, 48 h; for IC (TGI): read-out: TGI MG-MID; for GI50: read-out: GI50 MG-MID; for CC50: read-out: LC50 MG-MID.
Series [2] has as its system Breast. In words: cells. It counts as cell-based. The settings on record: Homo sapiens, 48 h, read-out: TGI Breast.
Series [3] deals with Nox4 in B1647 cells. In words: Intracellular ROS after Nox2 silencing in B1647 cells. The settings on record: siRNA against Nox2, 50 nM. It counts as cell-based, human.
For series [4], the system named is Leukemia. In words: cells. The class given is cell-based. The settings on record: Homo sapiens, 48 h, read-out: TGI Leukemia.
In series [5] the test system is Melanoma. Description: NCI 60 five-concentration screen, melanoma subpanel. It counts as cell-based. The settings on record: Homo sapiens, 48 h, read-out: TGI Melanoma.
Series [6] relates to Nox4. In words: Nox4 expression by Western blotting in B1647 cells. The settings on record: 24 h treatment; 10 µM. The class given is cell-based, human. An outline of the steps:
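B1647 cells were treated 24 h, then lysed 15 min on ice (1% Igepal, 150 mM NaCl, 50 mM Tris–HCl, 5 mM EDTA, protease inhibitors, orthovanadate, pH 8.0). 40 µg protein/lane ran on 10% SDS-PAGE and was transferred to nitrocellulose (100 V, 90 min). Blots were blocked in 5% milk in TBS/Tween, probed overnight at 4 °C with anti-Nox4 and anti-β-tubulin, then HRP secondaries, with luminol detection.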
A general note: In western blotting, separated proteins are transferred to a membrane and probed.

In series [7] the test system is Nox4 in B1647 cells. In words: Intracellular ROS level. It counts as cell-based, human. The settings on record: 30 min treatment at 5 or 10 µM. In outline: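 Human AML B1647 cells grown in IMDM with 5% human serum (37 °C, 5% CO₂) were treated 30 min with test compound in DMSO. Cells (1 × 10⁶/mL) were washed twice in PBS and loaded with 5 µM DCFH-DA for 20 min at 37 °C. Oxidized DCF fluorescence was read in a multiwell plate reader.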

Series [8] deals with Ovarian. Description: cells. The class given is cell-based. The settings on record: Homo sapiens, 48 h, read-out: TGI Ovarian.
The subject of series [9] is Renal. In words: NCI 60 five-concentration screen, renal subpanel. It counts as cell-based. The settings on record: Homo sapiens, 48 h, read-out: TGI Renal.
Series [10] concerns CNS. In words: cells. It counts as cell-based. The settings on record: Homo sapiens, 48 h, read-out: TGI CNS.
Series [11] relates to NSCLC. Description: NCI 60 five-concentration screen, NSCLC subpanel. The following applies: Homo sapiens, 48 h, read-out: TGI NSCLC. It counts as cell-based.
In series [12] the test system is Prostate. In words: cells. It counts as cell-based. The settings on record: Homo sapiens, 48 h, read-out: TGI Prostate.
Series [13] has as its system Colon. In words: NCI 60 five-concentration screen, colon subpanel. It counts as cell-based. The following applies: Homo sapiens, 48 h, read-out: TGI Colon.
Series [14] concerns cells. In words: Cell cycle effect. The following applies: data not presented. The class given is cell-based.
Series [15] concerns full NCI 60 cell panel. In words: NCI 60 Cell One-Dose Screen. It counts as cell-based.

`COc1ccc(OC)c2c1NC(=O)/C2=C\c1cc(OC)c(OC)c(OC)c1` [Compound 3]: the IC (TGI) in series [1] stood at 19.5 µM; in series [2], 19 µM.

Regarding `COc1cc(/C=C2\C(=O)Nc3ccc(Br)cc32)cc(OC)c1OC` [Compound 5], the 50% growth inhibitory concentration (GI50) (commonly the concentration that inhibits growth by half) in [1] was 7.9 µM. In addition, the IC (TGI) amounted to 67.6 µM in series [1], 49 µM in series [4] and 76 µM in series [5]. The “ROS production in Nox2 silenced cells vs scrambled cells” value in [3] is on record as “inhibited ROS production to the same extent”. For the same compound, the Nox4 expression entry in series [6] was “downregulate Nox4 expression”. In addition, the ROS generation result in series [7] is on record as “partially inhibited”.

In the case of `COc1cc(/C=C2\C(=O)Nc3ccc(N(C)C)cc32)cc(OC)c1OC` [Compound 6], in [1], the GI50 came out at 2.8 µM. In addition, in [1], the CC50 was 89.1 µM. Also, the IC (TGI) is 32.4 µM in series [1], 9.3 µM in series [4], 32.4 µM in series [8] and 49 µM in [9].

As to `COc1cc(/C=C2/C(=O)Nc3cc(C)c(O)cc32)cc(OC)c1OC` [Compound 7], in series [1], the GI50 came out at 4.3 µM, the CC50 amounted to 69.2 µM and the IC (TGI) came out at 20.9 µM. Further, the “ROS production in Nox2 silenced cells vs scrambled cells” value in series [3] was “inhibited ROS production to the same extent”. Besides, the IC (TGI) in series [4] was found to be 8.7 µM. Moreover, in [6], the Nox4 expression result is listed as “downregulate Nox4 expression”. For the same compound, the ROS generation entry in series [7] is given as “partially inhibited”.

As to `COc1cc(/C=C2\C(=O)Nc3cc(Cl)ccc32)cc(OC)c1OC` [Compound 8], the IC (TGI) is 5 µM in [10]; 5.4 µM in series [1]; 8.3 µM in series [11]; 3.6 µM in series [4]; 6.8 µM in series [5]; 5.4 µM in series [8]. The IC (TGI) in [12] was 5.4 µM; in [2] it was 4.1 µM; in series [9], 4.9 µM; in series [13], 5.4 µM. The concentration for 50% growth inhibition (GI50) in series [1] stood at 1.3 µM. Moreover, the CC50 in [1] came out at 24 µM. Further, the “proportion of cells in G2/M” value in series [14] was “increased proportion of cells in G2/M”.

Consider `COc1cc(/C=C2\C(=O)Nc3cc(OC(F)(F)F)ccc32)cc(OC)c1OC` [Compound 9], for which the IC (TGI) in [10] stood at 7.4 µM; in series [1] it was 12.3 µM; in [2] it was 8.7 µM. The GI50 in [1] stood at 2.7 µM.

For the compound `COc1cc(/C=C2/C(=O)N(C)c3ccc(O)cc32)cc(OC)c1OC` [Compound 10], the IC (TGI) in series [10] was found to be 17.4 µM; in series [1], 17.4 µM; in [4] it was 8.3 µM; in [12] it was 6.3 µM. The concentration for 50% growth inhibition (GI50) in series [1] was found to be 4.4 µM.

In the case of `COc1ccc2c(c1)/C(=C\c1cc(OC)c(OC)c(OC)c1)C(=O)N2C` [Compound 11], the CC50 in series [1] stood at 89.1 µM. For the same compound, the IC (TGI) in [1] was 21.9 µM; in series [4] it was 7.6 µM; in series [5], 21.9 µM; in series [2], 21.9 µM; in series [9], 24 µM.

Consider `COc1cc(/C=C2\C(=O)N(C)c3ccc(Cl)cc32)cc(OC)c1OC` [Compound 12], for which the GI50 in series [1] was found to be 4.5 µM. Also, the IC (TGI) in series [1] is 21.4 µM; in [5] it was 21.4 µM; in [9] it was 24 µM.

For the compound `COc1cc(/C=C2\C(=O)N(Cc3ccc(Cl)cc3)c3ccccc32)cc(OC)c1OC` [Compound 13], in [1], the GI50 came out at 2.6 µM. In addition, the CC50 in [1] turned out to be 41.7 µM. For the same compound, the IC (TGI) in series [1] worked out at 10.7 µM; in series [4], 4.9 µM; in series [5] it was 8.9 µM; in [12], 7.6 µM; in series [9], 10.7 µM; in series [13], 5.9 µM.

Regarding `COc1ccc(CN2C(=O)/C(=C\c3cc(OC)c(OC)c(OC)c3)c3ccccc32)cc1` [Compound 14], in series [1], the GI50 was found to be 2.1 µM. Further, in [1], the CC50 was 35.5 µM. The IC (TGI) in series [1] is 9.3 µM; in [11] it was 9.3 µM; in [5], 4.5 µM; in [9] it was 9.1 µM; in series [13], 3.6 µM.

As to `COc1ccc(CN2C(=O)/C(=C/c3cc(OC)c(OC)c(OC)c3)c3cc(OC)ccc32)cc1` [Compound 15], the IC (TGI) in [10] was determined as 7.4 µM; in series [1], 8.9 µM; in series [5], 5.7 µM; in series [8], 8.9 µM; in series [9], 8.9 µM; in [13], 3.8 µM. For the same compound, the CC50 in series [1] was determined as 34.7 µM.

As to `COc1ccc2c(c1)C(=Nc1cc(OC)c(OC)c(OC)c1)C(=O)N2` [Compound 18], the “cytotoxic activity in the preliminary one-dose test” value in [15] is “lack of cytotoxic activity”.

`COc1cc(/N=C2\C(=O)N(Cc3ccccc3)c3ccccc32)cc(OC)c1OC` [Compound 19]: the “growth inhibition in the one-dose screen” value in [15] (RXF 393, CCRF-CEM, RPMI-8226 and HOP-92 cells, 10^−5 M, data not shown) is given as “growth inhibition”. Besides, the “cytotoxic activity in the preliminary one-dose test” value in [15] (single concentration 10^−5 M, 48 h incubation) is recorded as “lack of cytotoxic activity”.

In the case of `CC[C@]1(O)C[C@H]2CN(CCc3c([nH]c4ccccc34)[C@@](C(=O)OC)(c3cc4c(cc3OC)N(C=O)[C@H]3[C@@](O)(C(=O)OC)[C@H](OC(C)=O)[C@]5(CC)C=CCN6CC[C@]43[C@@H]65)C2)C1` [Vincristine, reference compound], the IC (TGI) is 6.3 µM in series [10]; 10 µM in series [1]; 15.8 µM in series [11]; 15.8 µM in series [4]; 7.9 µM in series [5]; 19.9 µM in [8]. Moreover, the IC (TGI) in series [12] worked out at 6.3 µM; in series [2], 7.9 µM; in [9], 19.9 µM; in series [13], 4 µM.
